The source of these data is ChEMBL document CHEMBL1124134, “Chemical synthesis and biological activities of 5-deazaaminopterin analogues bearing substituent(s) at the 5- and/or 7-position(s)” (J Med Chem, 1988).

The subject of assay [1] is L1210. Description: Inhibition of cell growth of murine L-1210 cells. The format is functional, cell-based. Conditions: Mus musculus.
For assay [2], the target named is T1, Dihydrofolate reductase (Mus musculus, UniProt P00375).
T1 sequence (P00375 whole entry): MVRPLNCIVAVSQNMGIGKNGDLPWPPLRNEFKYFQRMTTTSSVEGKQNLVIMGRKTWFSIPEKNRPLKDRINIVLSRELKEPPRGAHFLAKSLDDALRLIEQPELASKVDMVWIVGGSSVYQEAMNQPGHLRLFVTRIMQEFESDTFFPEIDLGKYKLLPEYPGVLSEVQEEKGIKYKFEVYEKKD
Description: Inhibitory activity against dihydrofolate reductase (DHFR) of L-1210 cells. Format: cell-based.

Assay [3] has as its system HL-60. Kind of assay: Median-effective concentration for inhibition of human HL-60 cell growth at 48 h. Conditions: HL-60, 48 h, read-out: ED50 (the source's name). Format: functional. A digest of the protocol:
(§1)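 HL-60 cells exposed to five concentrations of each compound for up to 72 h, with viable cells counted by trypan blue exclusion. ED50 at 24, 48 or 72 h derived by median-effect equation and plot. Where dose-effect curves were shallow, values were assigned with < or << marks.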

Assay [4] has as its system HL-60. Description: Compound was evaluated for inhibition of human HL-60 cell growth at 1 (uM) at 48 hr. The format is functional. A digest of the protocol:
(§2)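 HL-60 cells exposed to compound for up to 72 h. Viable cells counted by trypan blue exclusion, with percent growth inhibition read at 1 μM after 24, 48 or 72 h.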

The test system of assay [5] is HL-60. Kind of assay: Median-effective concentration for inhibition of human HL-60 cell growth at 24 h. Format: functional. Conditions: HL-60, 24 h, read-out: ED50 (the source's name). The procedure, abridged: as §1
The test system of assay [6] is HL-60. Description: Median-effective concentration for inhibition of human HL-60 cell growth at 72 h. The format is functional. Conditions: HL-60, 72 h, read-out: ED50 (the source's name). The procedure, abridged:
as §1

The test system of assay [7] is HL-60. Kind of assay: Compound was evaluated for inhibition of human HL-60 cell growth at 1 (uM) at 24 hr. Format: functional. A digest of the protocol:
as §2

For assay [8], the system named is HL-60. Description: Compound was evaluated for inhibition of human HL-60 cell growth at 1 (uM) at 72 hr. The format is functional. A digest of the protocol:
as §2

Assay [9] deals with HL-60. Kind of assay: Inhibition of [6-3H]-dUrd incorporation into DNA in HL-60 cells. Conditions: Homo sapiens, read-out: ED50 (the source's name). Format: functional. The procedure, abridged: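 HL-60 cells preincubated with compound for 40 min, then given [6-3H]dUrd (0.05 μM, 1 μCi/mL) for 30 min at 37 °C, and label incorporated into DNA measured. Five compound concentrations were used, with ED50 from the median-effect equation and plot. For shallow curves, values were given as < or <<.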

Each structure is given as a SMILES string.

The IC50 is the concentration at which inhibition is half-maximal. Read a low IC50 as greater potency. As usually defined, the Ki is the dissociation constant of the complex between target and ligand, obtained from inhibition or displacement. High values mean lower affinity, low ones higher affinity. In the case of `Cc1nc2nc(N)nc(N)c2c(-c2ccccc2)c1CNc1ccc(C(=O)NC(CCC(=O)O)C(=O)O)cc1` (stereo unspecified), in assay [1], it took 18.9 µM to reach half-maximal inhibition (IC50). The Ki in [2] is more than 4 pM.

In the case of `Nc1nc(N)c2cc(CNc3ccc(C(=O)NC(CCC(=O)O)C(=O)O)cc3)c(-c3ccccc3)nc2n1` (stereo unspecified), half-maximal inhibition in assay [1] (IC50) required 16.9 µM. The Ki in assay [2] was more than 4 pM.

Consider `Cc1c(CNc2ccc(C(=O)NC(CCC(=O)O)C(=O)O)cc2)c(-c2ccccc2)nc2nc(N)nc(N)c12` (stereo unspecified), for which the concentration for half-maximal inhibition (IC50) in assay [1] is 18.9 µM. The molecule also gave a Ki in [2] of more than 4 pM.

`Nc1nc(N)c2cc(CNc3ccc(C(=O)NC(CCC(=O)O)C(=O)O)cc3)cnc2n1` (stereo unspecified) gave an IC50 in [1] of 0.02 µM.

As usually defined, the Inhibition is the percentage by which the read-out fell short of the control. Low values mean little suppression, high ones strong suppression. Consider `Cc1nc2nc(N)nc(N)c2c(C)c1CNc1ccc(C(=O)NC(CCC(=O)O)C(=O)O)cc1` (stereo unspecified), for which the IC50 in assay [1] was determined as 0.125 µM. Also, the Ki in assay [2] worked out at 2.01 pM. The EC50 in assay [3] was 8.2 µM; in [5], 42 µM; in assay [6] it was 0.59 µM; in assay [9], 568 µM. For the same molecule, the Inhibition turned out to be 19.8% in assay [4], 10.3% in [7] and 50.8% in [8].

`Cc1c(CNc2ccc(C(=O)NC(CCC(=O)O)C(=O)O)cc2)cnc2nc(N)nc(N)c12` (stereo unspecified) had an IC50 in [1] of 0.00011 µM. The EC50 in [3] was 0.15 µM; in assay [5] it was 2290 µM; in [6] it was less than 0.001 µM; in assay [9], less than 4 µM. The Inhibition in assay [4] is recorded as 61.1%; in [7], 25.2%; in assay [8], 92.2%.

In assay [1], `Cc1nc2nc(N)nc(N)c2cc1CNc1ccc(C(=O)NC(CCC(=O)O)C(=O)O)cc1` (stereo unspecified) returned an IC50 of 0.08 µM. The Ki in assay [2] was more than 4 pM. The EC50 in assay [3] was found to be 2 µM; in [5], 144 µM; in assay [6] it was 0.011 µM; in assay [9] it was 123 µM. In addition, the results for the Inhibition in assay [4], in assay [7] and in assay [8] were 32.5%, 4.7% and 77.6%, respectively.

In assay [1], `CN(Cc1cnc2nc(N)nc(N)c2n1)c1ccc(C(=O)N[C@@H](CCC(=O)O)C(=O)O)cc1` [METHOTREXATE] returned an IC50 of 0.0045 µM. Further, the EC50 in assay [3] was less than 0.05 µM; in assay [5] it was 609 µM; in [6], less than 0.05 µM; in assay [9], 0.1 µM. Besides, the Inhibition is recorded as 64% in assay [4], 34.2% in assay [7] and 87.7% in [8].
